Measured values: ChEMBL document CHEMBL1777788, “Synthesis and in vitro antimicrobial activities of new (cyano-NNO-azoxy)pyrazole derivatives” (2011)
Converted amounts (≈) assume the structure as drawn.

Tests used:
Candida parapsilosis [1] = assay: Antimicrobial activity against Candida parapsilosis ATCC 22019 after 48 hrs by microdilution broth method; format: functional; details: Lodderomyces parapsilosis, ATCC 22019, 48 h
Procedure, shortened: (§1)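 Yeasts were grown overnight on Sabouraud dextrose agar at 35°C, suspended in water, and adjusted at 530 nm to McFarland 0.5 (approximately 1-5 x 10^6 CFU/ml). They were then diluted 1:100 and 1:20 in RPMI 1640 with 0.165 M MOPS and 2% glucose. Compound in DMSO was tested at ten concentrations, 0.25–256 mg/L, with incubation at 35°C. At 48 h, MIC was read spectrophotometrically as 50% turbidity reduction versus growth control.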

Candida albicans [2] = assay: Antimicrobial activity against Candida albicans isolate 31 after 48 hrs by microdilution broth method; format: functional; details: isolate 31, 48 h; procedure, shortened: as §1
Candida albicans [3] = assay: Antimicrobial activity against Candida albicans isolate 41 after 48 hrs by microdilution broth method; format: functional; details: isolate 41, 48 h; procedure, shortened: as §1
Candida albicans [4] = assay: Antimicrobial activity against Candida albicans isolate 47 after 48 hrs by microdilution broth method; format: functional; details: isolate 47, 48 h; procedure, shortened: as §1
Candida albicans [5] = assay: Antimicrobial activity against Candida albicans isolate 48 after 48 hrs by microdilution broth method; format: functional; details: isolate 48, 48 h; procedure, shortened: as §1
Pichia kudriavzevii [6] = assay: Antimicrobial activity against Candida krusei isolate 31 after 48 hrs by microdilution broth method; format: functional; details: isolate 31, 48 h; procedure, shortened: as §1
Pichia kudriavzevii [7] = assay: Antimicrobial activity against Candida krusei isolate 43 after 48 hrs by microdilution broth method; format: functional
Pichia kudriavzevii [8] = assay: Antimicrobial activity against Candida krusei isolate 48 after 48 hrs by microdilution broth method; format: functional
Candida tropicalis [9] = assay: Antimicrobial activity against Candida tropicalis isolate 33 after 48 hrs by microdilution broth method; format: functional; details: isolate 33, 48 h; procedure, shortened: as §1
Candida tropicalis [10] = assay: Antimicrobial activity against Candida tropicalis isolate 11 after 48 hrs by microdilution broth method; format: functional; details: isolate 11, 48 h; procedure, shortened: as §1
Candida tropicalis [11] = assay: Antimicrobial activity against Candida tropicalis isolate 22 after 48 hrs by microdilution broth method; format: functional; details: isolate 22, 48 h; procedure, shortened: as §1
Nakaseomyces glabratus [12] = assay: Antimicrobial activity against Candida glabrata isolate 30 after 48 hrs by microdilution broth method; format: functional; procedure, shortened: as §1
Nakaseomyces glabratus [13] = assay: Antimicrobial activity against Candida glabrata isolate 32 after 48 hrs by microdilution broth method; format: functional; details: isolate 32, 48 h; procedure, shortened: as §1
Nakaseomyces glabratus [14] = assay: Antimicrobial activity against Candida glabrata isolate 46 after 48 hrs by microdilution broth method; format: functional; procedure, shortened: as §1
Nakaseomyces glabratus [15] = assay: Antimicrobial activity against Candida glabrata isolate 49 after 48 hrs by microdilution broth method; format: functional; procedure, shortened: as §1
Candida parapsilosis [16] = assay: Antimicrobial activity against Candida parapsilosis isolate 26 after 48 hrs by microdilution broth method; format: functional; details: Lodderomyces parapsilosis, isolate 26, 48 h; procedure, shortened: as §1
Candida parapsilosis [17] = assay: Antimicrobial activity against Candida parapsilosis isolate 44 after 48 hrs by microdilution broth method; format: functional; details: Lodderomyces parapsilosis, isolate 44, 48 h; procedure, shortened: as §1
Candida parapsilosis [18] = assay: Antimicrobial activity against Candida parapsilosis isolate 19 after 48 hrs by microdilution broth method; format: functional; details: Lodderomyces parapsilosis, isolate 19, 48 h; procedure, shortened: as §1
[19] = system: Cryptococcus deneoformans; assay: Antimicrobial activity against Cryptococcus neoformans var. neoformans isolate 14 after 48 hrs by microdilution broth method; format: functional; details: isolate 14, 48 h; procedure, shortened: as §1
[20] = system: Cryptococcus deneoformans; assay: Antimicrobial activity against Cryptococcus neoformans var. neoformans isolate 27 after 48 hrs by microdilution broth method; format: functional; details: isolate 27, 48 h; procedure, shortened: as §1
[21] = system: Cryptococcus deneoformans; assay: Antimicrobial activity against Cryptococcus neoformans var. neoformans isolate 30 after 48 hrs by microdilution broth method; format: functional; details: isolate 30, 48 h; procedure, shortened: as §1
[22] = system: Cryptococcus deneoformans; assay: Antimicrobial activity against Cryptococcus neoformans var. neoformans isolate 25 after 48 hrs by microdilution broth method; format: functional; details: isolate 25, 48 h; procedure, shortened: as §1
Pichia kudriavzevii [23] = assay: Antimicrobial activity against Candida krusei ATCC 6258 after 48 hrs by microdilution broth method; format: functional; details: ATCC 6258, 48 h
Escherichia coli = assay: Antimicrobial activity against Escherichia coli isolate after 24 hrs by microdilution broth method
Proteus mirabilis = assay: Antimicrobial activity against Proteus mirabilis isolate after 24 hrs by microdilution broth method
Pseudomonas aeruginosa [24] = assay: Antimicrobial activity against Pseudomonas aeruginosa isolate 1 after 24 hrs by microdilution broth method; details: isolate 1, 24 h
Pseudomonas aeruginosa [25] = assay: Antimicrobial activity against Pseudomonas aeruginosa isolate 2 after 24 hrs by microdilution broth method; details: isolate 2, 24 h
Staphylococcus aureus [26] = assay: Antimicrobial activity against methicillin-susceptible Staphylococcus aureus isolate after 24 hrs by microdilution broth method
Staphylococcus aureus [27] = assay: Antimicrobial activity against methicillin-resistant Staphylococcus aureus isolate after 24 hrs by microdilution broth method

Structure (SMILES) | MIC (Candida parapsilosis [1]) [µg/mL] | MIC (Candida albicans [2]) [µg/mL] | MIC (Candida albicans [3]) [µg/mL] | MIC (Candida albicans [4]) [µg/mL] | MIC (Candida albicans [5]) [µg/mL] | MIC (Pichia kudriavzevii [6]) [µg/mL] | MIC (Pichia kudriavzevii [7]) [µg/mL] | MIC (Pichia kudriavzevii [8]) [µg/mL] | MIC (Candida tropicalis [9]) [µg/mL] | MIC (Candida tropicalis [10]) [µg/mL] | MIC (Candida tropicalis [11]) [µg/mL] | MIC (Nakaseomyces glabratus [12]) [µg/mL] | MIC (Nakaseomyces glabratus [13]) [µg/mL] | MIC (Nakaseomyces glabratus [14]) [µg/mL] | MIC (Nakaseomyces glabratus [15]) [µg/mL] | MIC (Candida parapsilosis [16]) [µg/mL] | MIC (Candida parapsilosis [17]) [µg/mL] | MIC (Candida parapsilosis [18]) [µg/mL] | MIC [19] [µg/mL] | MIC [20] [µg/mL] | also measured
Cc1nn(C)c(C)c1/[N+]([O-])=N/C#N | 32 (≈ 179 µM) | 32 (≈ 179 µM) | 32 (≈ 179 µM) | 32 (≈ 179 µM) | 32 (≈ 179 µM) | 32 (≈ 179 µM) | 32 (≈ 179 µM) | 32 (≈ 179 µM) | 64 (≈ 357 µM) | 128 (≈ 714 µM) | 64 (≈ 357 µM) | 64 (≈ 357 µM) | 16 (≈ 89.3 µM) | 64 (≈ 357 µM) | 64 (≈ 357 µM) | 64 (≈ 357 µM) | 64 (≈ 357 µM) | 64 (≈ 357 µM) | 32 (≈ 179 µM) | 32 (≈ 179 µM) | MIC [21]: 32 µg/mL (≈ 179 µM); MIC [22]: 32 µg/mL (≈ 179 µM); MIC (Pichia kudriavzevii [23]): 16 µg/mL (≈ 89.3 µM); MIC (Escherichia coli): > 128 µg/mL; MIC (Proteus mirabilis): > 128 µg/mL; MIC (Pseudomonas aeruginosa [24]): > 128 µg/mL; MIC (Pseudomonas aeruginosa [25]): > 128 µg/mL; MIC (Staphylococcus aureus [26]): > 128 µg/mL
Cc1c(/[N+]([O-])=N/C#N)c(-c2ccccn2)nn1C | 128 (≈ 528 µM) | 64 (≈ 264 µM) | 16 (≈ 66 µM) | 128 (≈ 528 µM) | 128 (≈ 528 µM) | 16 (≈ 66 µM) | 16 (≈ 66 µM) | 8 (≈ 33 µM) | 128 (≈ 528 µM) | 128 (≈ 528 µM) | 128 (≈ 528 µM) | 64 (≈ 264 µM) | 4 (≈ 16.5 µM) | 64 (≈ 264 µM) | 128 (≈ 528 µM) | 128 (≈ 528 µM) | 128 (≈ 528 µM) | 128 (≈ 528 µM) | 16 (≈ 66 µM) | 16 (≈ 66 µM) | MIC [21]: 8 µg/mL (≈ 33 µM); MIC [22]: 8 µg/mL (≈ 33 µM); MIC (Pichia kudriavzevii [23]): 16 µg/mL (≈ 66 µM); MIC (Escherichia coli): > 128 µg/mL; MIC (Proteus mirabilis): > 128 µg/mL; MIC (Pseudomonas aeruginosa [24]): > 128 µg/mL; MIC (Pseudomonas aeruginosa [25]): > 128 µg/mL; MIC (Staphylococcus aureus [27]): 32 µg/mL (≈ 132 µM); MIC (Staphylococcus aureus [26]): 64 µg/mL (≈ 264 µM)
Cc1cc(-c2nn(C)c(C)c2/[N+]([O-])=N/C#N)nn1C | > 128 | 64 (≈ 247 µM) | > 128 | > 128 | > 128 | > 128 | > 128 | > 128 | > 128 | > 128 | > 128 | > 128 | > 128 | > 128 | > 128 | > 128 | > 128 | > 128 | 16 (≈ 61.7 µM) | 16 (≈ 61.7 µM) | MIC [21]: 16 µg/mL (≈ 61.7 µM); MIC [22]: 16 µg/mL (≈ 61.7 µM); MIC (Pichia kudriavzevii [23]): > 128 µg/mL; MIC (Escherichia coli): > 128 µg/mL; MIC (Proteus mirabilis): > 128 µg/mL; MIC (Pseudomonas aeruginosa [24]): > 128 µg/mL; MIC (Pseudomonas aeruginosa [25]): > 128 µg/mL; MIC (Staphylococcus aureus [27]): 32 µg/mL (≈ 123 µM); MIC (Staphylococcus aureus [26]): 32 µg/mL (≈ 123 µM)
